Test results as given in ChEMBL document CHEMBL2331228, “Synthesis and insight into the structure-activity relationships of chalcones as antimalarial agents” (J Med Chem, 2013).
Values after ≈ are worked out from the molar mass of the structure shown. Values belong to the compound of their own block, whether it stands above or below them. Active and inactive are the calls of the source. The rule behind the calls is not given here.

How the values were obtained:
[1] = Selectivity index, ratio of CC50 for african green monkey Vero C1008 cells to IC50 for Plasmodium falciparum 3D7; assay type: functional
Procedure, shortened: (§1)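 SI = CC50 (Vero, 72 h MTT) / IC50. IC50 comes from a 72 h SYBR Green I fluorescence assay: seven 2-fold dilutions in duplicate, 2% cell suspension at 0.8% parasitemia, and Logit regression of the dose-response.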

[2] = tested on: Plasmodium falciparum; assay: Antimalarial activity against schizont stage of chloroquine-sensitive Plasmodium falciparum 3D7 after more than 40 hrs by Giemsa staining-based light microscopic analysis; assay type: functional; conditions: 3D7, 40 h
Procedure, shortened: (§2)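 Ring stages (5% D-sorbitol synchronized) of 3D7 were grown in RPMI with 10% FBS, gentamycin and Fungizone at 37 °C under CO2. They were exposed in duplicate to compound (DMSO stock, 5 mg/mL) at 2, 10 and 50 μg/mL, with 3% cell suspension and 1% parasitized cells, for >40 h. Giemsa-stained thin smears were counted for schizonts. MIC is the lowest concentration giving 100% inhibition of schizont maturation.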

[3] = Inhibition of Plasmodium falciparum recombinant Falcipain-2 using Z-LR-AMC as substrate after 30 mins by microplate reader analysis
[4] = Selectivity index, ratio of CC50 for african green monkey Vero C1008 cells to IC50 for Plasmodium falciparum K1; assay type: functional; procedure, shortened: as §1
[5] = tested on: Plasmodium yoelii; assay: Antimalarial activity against chloroquine-resistant Plasmodium yoelii N-67 infected in Swiss mouse assessed as reduction in parasitemia at 50 mg/kg/day, ip administered for 3 days measured on day 4 relative to control; assay type: functional; set-up: scale not given: the % may be the effect or the level left; conditions: route intraperitoneal
[6] = tested on: Plasmodium falciparum; assay: Antimalarial activity against schizont stage of chloroquine-sensitive Plasmodium falciparum 3D7 after 72 hrs by SYBR Green I-based fluorescence assay; assay type: functional, organism-based; conditions: 3D7, 72 h
Procedure, shortened: (§3)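 Parasites cultured in RPMI with 10% FBS, gentamycin and Fungizone (pH 7.2) at 37 °C in CO2. Compounds from DMSO stock (5 mg/mL). Seven 2-fold serial dilutions, duplicate wells. Cells added at 2% hematocrit, 0.8% parasitemia; uninfected-cell wells kept as background. After 72 h, lysis buffer with SYBR Green I, 1 h at 37 °C, fluorescence read. IC50 by logit regression of dose-response.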

[7] = tested on: Plasmodium falciparum; assay: Resistance ratio of IC5O for Plasmodium falciparum K1 to IC50 for Plasmodium falciparum 3D7; assay type: functional
Procedure, shortened: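 Ratio of K1 IC50 to 3D7 IC50. Both come from the 72 h SYBR Green I fluorescence assay: seven 2-fold dilutions in duplicate, 0.8% parasitemia, IC50 by logit regression.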

[8] = tested on: Plasmodium yoelii; assay: Antimalarial activity against chloroquine-resistant Plasmodium yoelii N-67 infected in Swiss mouse assessed as mean survival time of host at 50 mg/kg/day, ip administered for 3 days (reference value: 9.20 +/- 0.44 days); assay type: functional; conditions: route intraperitoneal
[9] = tested on: Plasmodium falciparum; assay: Antimalarial activity against chloroquine-resistant Plasmodium falciparum K1 after 72 hrs by SYBR Green I-based fluorescence assay; assay type: functional, organism-based; conditions: K1, 72 h; procedure, shortened: as §3
[10] = Cytotoxicity against african green monkey Vero C1008 cells after 72 hrs by MTT assay; assay type: cell-based; conditions: chlorocebus sabaeus
Procedure, shortened: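 Vero (C1008) cells were incubated with dilutions of compound for 72 h and read by MTT. CC50 was obtained by nonlinear regression.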

[11] = tested on: Plasmodium falciparum; assay: Activation of Plasmodium falciparum recombinant Falcipain-3 using Z-LR-AMC as substrate at high concentration after 30 mins by microplate reader analysis
[12] = tested on: Plasmodium falciparum; assay: Inhibition of Plasmodium falciparum recombinant Falcipain-3 using Z-LR-AMC as substrate at low concentration after 30 mins by microplate reader analysis
[13] = tested on: Plasmodium falciparum; assay: Antimalarial activity against schizont stage of chloroquine-sensitive Plasmodium falciparum 3D7 assessed as reduction in parasitemia at 10 ug/ml after more than 40 hrs by Giemsa staining-based light microscopy; assay type: functional; set-up: scale not given: the % may be the effect or the level left; procedure, shortened: as §2
[14] = tested on: Plasmodium falciparum; assay: Antimalarial activity against Plasmodium falciparum; assay type: functional
[15] = tested on: Plasmodium yoelii; assay: Antimalarial activity against chloroquine-resistant Plasmodium yoelii N-67 infected in Swiss mouse assessed as reduction in parasitemia at 3 mg/kg/day, im administered for 3 days measured on day 4 relative to control; assay type: functional; set-up: scale not given: the % may be the effect or the level left; conditions: route intramuscular
[16] = tested on: Plasmodium yoelii; assay: Antimalarial activity against chloroquine-resistant Plasmodium yoelii N-67 infected in Swiss mouse assessed as mean survival time at 3 mg/kg/day, im administered for 3 days (reference value: 9.20 +/- 0.44 days); assay type: functional; conditions: route intramuscular
[17] = AUC (0 to t) in Sprague-Dawley rat at 50 mg/kg, po by LC-MS/MS analysis; assay type: ADME, organism-based; set-up: dose 50 mg/kg, route oral; conditions: plasma
Procedure, shortened: (§4)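 Male Sprague-Dawley rats (n = 5, 220−240 g), single oral dose 50 mg/kg. Plasma stored at −70 °C, processed by acetonitrile protein precipitation, and analysed by LC-MS/MS with QC samples among calibrators.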

[18] = Apparent oral clearance in Sprague-Dawley rat at 50 mg/kg by LC-MS/MS analysis; assay type: ADME, organism-based; set-up: dose 50 mg/kg, route oral; conditions: in vivo; procedure, shortened: as §4
[19] = tested on: Plasmodium yoelii; assay: Antimalarial activity against chloroquine-resistant Plasmodium yoelii N-67 infected in Swiss mouse assessed as reduction in parasitemia at 50 mg/kg/day, po administered for 3 days measured on day 4 relative to control; assay type: functional; set-up: scale not given: the % may be the effect or the level left
[20] = Elimination half life in Sprague-Dawley rat at 50 mg/kg, po by LC-MS/MS analysis; assay type: ADME, organism-based; set-up: dose 50 mg/kg, route oral; conditions: in vivo, read-out: beta t1/2 (converted); procedure, shortened: as §4
[21] = Cmax in Sprague-Dawley rat at 50 mg/kg, po by LC-MS/MS analysis; assay type: ADME, organism-based; set-up: dose 50 mg/kg, route oral; conditions: in vivo; procedure, shortened: as §4
[22] = tested on: Plasmodium yoelii; assay: Antimalarial activity against chloroquine-resistant Plasmodium yoelii N-67 infected in Swiss mouse assessed as mean survival time at 50 mg/kg/day, po administered for 3 days (reference value: 9.20 +/- 0.44 days); assay type: functional
[23] = Tmax in Sprague-Dawley rat at 50 mg/kg, po by LC-MS/MS analysis; assay type: ADME, organism-based; set-up: dose 50 mg/kg, route oral; conditions: in vivo; procedure, shortened: as §4
[24] = Apparent oral volume of distribution in Sprague-Dawley rat at 50 mg/kg by LC-MS/MS analysis; assay type: ADME, organism-based; set-up: dose 50 mg/kg, route oral; conditions: in vivo; procedure, shortened: as §4
[25] = Mean residence time in Sprague-Dawley rat at 50 mg/kg, po by LC-MS/MS analysis; assay type: ADME, organism-based; set-up: dose 50 mg/kg, route oral; conditions: in vivo; procedure, shortened: as §4
[26] = tested on: Plasmodium falciparum; assay: Antimalarial activity against schizont stage of chloroquine-sensitive Plasmodium falciparum 3D7 assessed as reduction in parasitemia at 2 to 10 ug/ml after more than 40 hrs by Giemsa staining-based light microscopy; assay type: functional; set-up: scale not given: the % may be the effect or the level left; procedure, shortened: as §2
[27] = tested on: Plasmodium yoelii; assay: Antimalarial activity against chloroquine-resistant Plasmodium yoelii N-67 infected in Swiss mouse assessed as mean survival time at 20 mg/kg/day, po administered for 3 days (reference value: 9.20 +/- 0.44 days); assay type: functional
[28] = tested on: Plasmodium yoelii; assay: Antimalarial activity against chloroquine-resistant Plasmodium yoelii N-67 infected in Swiss mouse assessed as reduction in parasitemia at 20 mg/kg/day, po administered for 3 days measured on day 4 relative to control; assay type: functional; set-up: scale not given: the % may be the effect or the level left

Structure (SMILES): CC(C)=CCCC1(C)C=Cc2c(ccc(C(=O)/C=C/c3ccc(O)c(C=O)c3)c2O)O1 (centres undefined)
Ratio CC50/IC50 [1]: 79
MIC [2]: 0.59 µM (≈ 0.247 µg/mL)
IC50 [3]: 5500 nM
Ratio CC50/IC50 [4]: 9
Activity [5]: 89%
IC50 [6]: 125 nM
Ratio IC50 [7]: 8.7
MST [8]: 12.33 days
IC50 [9]: 1090 nM
CC50 at 72 h [10]: 9900 nM
Activity [11]: Active
inhibition [12]: Active

Structure (SMILES): CC(C)=CCCC1(C)C=Cc2c(O)c(C(=O)/C=C/c3cc(C=O)ccc3O)cc(CC=C(C)C)c2O1 (centres undefined)
Ratio CC50/IC50 [1]: 1210
MIC [2]: 0.25 µM (≈ 0.122 µg/mL)
Ratio CC50/IC50 [4]: 242
Activity [5]: 71%
IC50 [6]: 73.2 nM
Ratio IC50 [7]: 5
MST [8]: 12.6 days
IC50 [9]: 366 nM
CC50 at 72 h [10]: 88600 nM

Structure (SMILES): CCO[C@H]1O[C@@H]2O[C@@]3(C)CC[C@H]4[C@H](C)CC[C@@H]([C@H]1C)[C@@]24OO3 [ARTEMOTIL]
Ratio CC50/IC50 [1]: 98720
Ratio CC50/IC50 [4]: 124857
IC50 [6]: 1.37 nM
Activity [15]: 100%
Ratio IC50 [7]: 0.79
CC50 at 72 h [10]: 136000 nM
MST [16]: >28 days

Structure (SMILES): CC1(C)CCc2cc(C(=O)/C=C/c3ccc(F)c(F)c3)c(O)cc2O1
Activity [13]: <100%
MIC [2]: > 29.1 µM

Structure (SMILES): CC(C)=CCCC1(C)C=Cc2ccc(O)c(C(=O)/C=C/c3ccc(O)c(C=O)c3)c2O1 (centres undefined)
Ratio CC50/IC50 [1]: 334
MIC [2]: 0.39 µM (≈ 0.163 µg/mL)
Ratio CC50/IC50 [4]: 376
Activity [5]: 88%
IC50 [6]: 94.7 nM
Ratio IC50 [7]: 0.9
MST [8]: 16.75 days
IC50 [9]: 84.2 nM
CC50 at 72 h [10]: 31700 nM

Structure (SMILES): CC(C)=CCCC1(C)C=Cc2c(ccc(C(=O)/C=C/c3cc(C=O)ccc3O)c2O)O1 (centres undefined)
AUC(0-t) [17]: 389 ng·h/mL
CL/F [18]: 2140 mL/min/kg
Activity [19]: 23%
Ratio CC50/IC50 [1]: 64
half-life [20]: 2.32 h
Cmax [21]: 78.3 ng/mL
MIC [2]: 1.19 µM (≈ 0.498 µg/mL)
IC50 [3]: 13500 nM
Ratio CC50/IC50 [4]: 23.7
Activity [5]: 98%
IC50 [6]: 347 nM
MST [22]: 9.2 days
Ratio IC50 [7]: 2.6
MST [8]: 17.4 days
IC50 [9]: 935 nM
CC50 at 72 h [10]: 22200 nM
Tmax [23]: 3 h
Vd/F [24]: 433 L/kg
Activity [11]: Active
inhibition [12]: inactive
MRT [25]: 3.89 h

Structure (SMILES): CC(C)CCC[C@H](C)CCC[C@H](C)CCCC1(C)CCc2cc(C(=O)/C=C/c3cccnc3)c(O)cc2O1 (some centres undefined)
MIC [2]: > 19.3 µM
Activity [26]: <100%

Structure (SMILES): CC(C)=CCCC1(C)C=Cc2ccc(O)c(C(=O)/C=C/c3cc(C=O)ccc3O)c2O1 (centres undefined)
Ratio CC50/IC50 [1]: 1173
MIC [2]: 0.31 µM (≈ 0.13 µg/mL)
IC50 [3]: 4600 nM
Activity [5]: 87%
IC50 [6]: 87.5 nM
MST [8]: 18.4 days
IC50 [9]: > 1200 nM
CC50 at 72 h [10]: 103000 nM
Activity [11]: Active
inhibition [12]: inactive

Structure (SMILES): CC(C)CCC[C@H](C)CCC[C@H](C)CCCC1(C)CCc2cc(C(=O)/C=C/c3ccccn3)c(O)cc2O1 (some centres undefined)
MIC [2]: > 19.3 µM
Activity [26]: <100%

Structure (SMILES): CCN(CC)CCCC(C)Nc1ccnc2cc(Cl)ccc12 (centres undefined) [CHLOROQUINE]
MST [27]: >28 days
Activity [28]: 99%

Structure (SMILES): CN(C)c1ccc(/C=C/C(=O)c2ccc3c(c2O)CCC(C)(C)O3)cc1
Activity [13]: <100%
MIC [2]: > 28.5 µM

Now from value to compound, other results behind:

MIC [2]: > 28.2 µM
Structure (SMILES): CC1(C)CCc2cc(C(=O)/C=C/c3cccc([N+](=O)[O-])c3)c(O)cc2O1
Activity [13]: <100%

MIC [14]: 5.1 µM (≈ 2 µg/mL)
MIC [2]: 5.1 µM (≈ 2 µg/mL)
Structure (SMILES): CC(C)=CCc1cc(C(=O)/C=C/c2ccc(O)cc2)c(O)c(CC=C(C)C)c1O [MEDICAGENIN]

MIC [14]: 4.34 µM (≈ 2 µg/mL)
Structure (SMILES): CC(C)=CCC1=C/C(=C(O)\C=C\c2ccc(O)cc2)C(=O)C(CC=C(C)C)(CC=C(C)C)C1=O [MUNCHIWARIN]

MIC [2]: > 28.3 µM
Structure (SMILES): CC1(C)CCc2cc(C(=O)/C=C/c3ccc([N+](=O)[O-])cc3)c(O)cc2O1
Activity [13]: <100%

MIC [2]: > 26.6 µM
Structure (SMILES): CC1(C)CCc2cc(C(=O)/C=C/c3ccc(Cl)c(Cl)c3)c(O)cc2O1
Activity [13]: <100%

MIC [2]: > 32.4 µM
Structure (SMILES): CC1(C)CCc2cc(C(=O)/C=C/c3ccccn3)c(O)cc2O1
Activity [26]: <100%
